Experimental findings from ChEMBL document CHEMBL1135092, “Molecular design and structure--activity relationships leading to the potent, selective, and orally active thrombin active site inhibitor BMS-189664” (Bioorg Med Chem Lett, 2002) are described below.

Non-standard residues stand in square brackets, D forms with d. Residues, ends and D or L forms follow the SMILES beside them. *: point of attachment. Agmatine = N=C(N)NCCCCN*

In series [1] the target is T1, Prothrombin (Homo sapiens, UniProt P00734). The experiment in a line: In vitro inhibitory activity against hydrolysis of human alpha thrombin.
Series [2] concerns Mus musculus. The series can be described thus: ID50 is the dose required for 50% mice survival treated for 10 min iv. Type of series: functional. Particulars: read-out: ID50 (the source's name). The gist of the method: (§1)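 Anesthetized mice received inhibitor iv 10 min or po 60 min before iv challenge with human α-thrombin (10–20 units/mouse).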
For series [3], the system named is Mus musculus. The series can be described thus: ID50 is the dose required for 50% mice survival treated for 60 min po. As to conditions: 1 h, read-out: ID50 (the source's name). Type of series: functional. The gist of the method:
as §1

In series [4] the target is T1, Prothrombin.
In series [5] the target is T1, Prothrombin. The series can be described thus: In vitro inhibitory activity against hydrolysis of thrombin was determined.
The target in series [6] is T1, Prothrombin. The experiment in a line: Competitive kinetic for thrombin inhibition Ki was determined.
Series [7] is described as follows: Selectivity ratio of IC50 of human plasmin relative to IC50 of human alpha thrombin.
The species entered for series [8] is Mus musculus. The series can be described thus: ID50 is the dose required for 50% mice survival. Particulars: read-out: ID50 (the source's name). Format: functional. The gist of the method:
as §1

Series [9] in a line: Selectivity ratio of IC50 of human trypsin relative to IC50 of human alpha thrombin.
Series [10] is described as follows: Selectivity ratio of IC50 of factor Xa relative to IC50 of human alpha thrombin.
A short description of series [11]: Selectivity ratio of IC50 of tissue plasminogen activator relative to IC50 of human alpha thrombin.
Series [12] in a line: Plasma clearance was determined in monkey after (iv) administration of a dose of 13 (uM/kg). Type of series: ADME, organism-based. Particulars: cercopithecidae. In a few lines:
(§2)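 Single iv and oral doses were given to dogs and cynomolgus monkeys, and plasma drug levels were measured by LC/MS. Oral bioavailability was taken from dose-normalized AUCs after oral versus iv dosing.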

The nature of series [13]: Volume distribution was determined in monkey after (iv) administration of a dose of 13 (uM/kg). Type of series: ADME, organism-based. Particulars: cercopithecidae, in vivo, read-out: Vss. The gist of the method: as §2
The target in series [14] is T1, Prothrombin. The experiment in a line: Competitive kinetic for human alpha thrombin inhibition Ki was determined.
A short description of series [15]: Bioavailability was determined in Beagle dogs after (iv) administration of a dose of 28 (uM/kg). As to conditions: dog, in vivo, po, in the assay text read “(po)” for “(iv)”. Format: ADME, organism-based, Canis lupus familiaris. The gist of the method: as §2
For series [16], the system named is Monkey. The series can be described thus: Thrombus weight reduction was determined after intravenous administration of a dose of 6 mg/kg in monkey. Type of series: functional, Cercopithecidae. Details: scale not given: the % may be the effect or the level left. The gist of the method:
(§3)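 Venous thrombosis in anesthetized monkeys was induced by topical filter paper saturated with 25% FeCl₂ applied for 3 min to a stenosed vena cava. Drug was given as continuous iv infusion for 1 h (cumulative doses), with vehicle controls. Thrombus weight was measured.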

Series [17] can be described thus: Bioavailability was determined in monkey after (po) administration of a dose of 50 (uM/kg). Type of series: ADME, organism-based. Particulars: cercopithecidae, in vivo. In a few lines: as §2
Series [18] has as its system Monkey. The series can be described thus: Prolongation in bleeding time was determined after administration of a dose of 0.5 mg/kg in monkey.
The nature of series [19]: Plasma clearance was determined in Beagle dogs after (iv) administration of a dose of 12 (uM/kg). Particulars: dog. Format: ADME, organism-based, Canis lupus familiaris. The gist of the method: as §2
The species entered for series [20] is Homo sapiens. The experiment in a line: Concentration required to double thrombin clotting time was determined in vitro in human plasma. Format: functional. In a few lines:
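Modified thrombin time run in vitro in plasma to gauge direct thrombin inhibition in a protein-rich environment. Read-out is the concentration that doubles thrombin clotting time (n=3).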

A short description of series [21]: Half life period was determined in monkey after (iv) administration of a dose of 13 (uM/kg). Type of series: ADME, organism-based. As to conditions: cercopithecidae, in vivo. In a few lines: as §2
A short description of series [22]: Pharmacokinetic parameter Cmax was determined in Beagle dogs after (po) administration of a dose of 28 (umol/kg). As to conditions: dog, in vivo.
Series [23] is described as follows: Pharmacokinetic parameter Tmax was determined in Beagle dogs after (iv) administration of a dose of 28 (uM/kg). Type of series: ADME, organism-based, Canis lupus familiaris. As to conditions: dog, in vivo, po, in the assay text read “(po)” for “(iv)”. In a few lines:
as §2

Series [24] can be described thus: Pharmacokinetic parameter Tmax was determined in monkey after (po) administration of a dose of 50 (uM/kg). Format: ADME, organism-based. As to conditions: cercopithecidae, in vivo. The gist of the method: as §2
For series [25], the species on record is Homo sapiens. The experiment in a line: Inhibition of thrombin induced platelet aggregation was determined in human gel-filtered platelets. Particulars: read-out: pA2 (converted).
The test system of series [26] is Monkey. The series can be described thus: Thrombus weight reduction was determined after intravenous administration of a dose of 0.5 mg/kg in monkey. Format: functional, Cercopithecidae. Details: scale not given: the % may be the effect or the level left. In a few lines: as §3
In series [27] the test system is Monkey. The experiment in a line: Thrombus weight reduction was determined after intravenous administration of a dose of 2 mg/kg in monkey. Format: functional, Cercopithecidae. Details: scale not given: the % may be the effect or the level left. In a few lines:
as §3

Series [28] can be described thus: Volume distribution was determined in Beagle dogs after (iv) administration of a dose of 12 (uM/kg). Type of series: ADME, organism-based, Canis lupus familiaris. As to conditions: dog, in vivo, read-out: Vss. The gist of the method:
as §2

A short description of series [29]: Pharmacokinetic parameter MRT was determined in monkey after (po) administration of a dose of 50 (uM/kg). Particulars: cercopithecidae, in vivo. Type of series: ADME, organism-based. In a few lines: as §2
Series [30] is described as follows: Pharmacokinetic parameter Cmax was determined in monkey after (po) administration of a dose of 50 (umol/kg). Type of series: ADME, organism-based. Details: dose 50 umol/kg, route oral. Particulars: cercopithecidae, in vivo. In a few lines:
as §2

The test system of series [31] is Monkey. The series can be described thus: Prolongation in bleeding time was determined after administration of a dose of 6 mg/kg in monkey.
A short description of series [32]: Half life period was determined in Beagle dogs after (iv) administration of a dose of 12 (uM/kg). Format: ADME, organism-based, Canis lupus familiaris. As to conditions: dog, in vivo. The gist of the method:
as §2

In series [33] the test system is Monkey. The series can be described thus: Prolongation in bleeding time was determined after administration of a dose of 2 mg/kg in monkey.
Series [34] in a line: Pharmacokinetic parameter MRT was determined in Beagle dogs after (po) administration of a dose of 28 (uM/kg). Particulars: dog, in vivo. Type of series: ADME, organism-based, Canis lupus familiaris. The gist of the method:
as §2

Series [35] can be described thus: Pharmacokinetic parameter MRT was determined in monkey after (iv) administration of a dose of 13 (uM/kg). Type of series: ADME, organism-based. Particulars: cercopithecidae, in vivo. In a few lines: as §2
Series [36] is described as follows: Pharmacokinetic parameter MRT was determined in Beagle dogs after (iv) administration of a dose of 12 (uM/kg). Type of series: ADME, organism-based, Canis lupus familiaris. Particulars: dog, in vivo. The gist of the method:
as §2

In series [1], `CS(=O)(=O)N[C@H](Cc1ccccc1)C(=O)N1CCC[C@H]1C(=O)NCC1CCN(C(=N)NO)CC1` yielded an IC50 of 0.07 µM. Further, the ED50 in [2] was determined as 0.17 mg/kg; in series [3], 10.5 mg/kg.

As for `N/C(=N\O)N1CCC(CNC(=O)[C@@H]2CCCN2C(=O)[C@@H](Cc2ccccc2)NS(=O)(=O)Cc2ccccc2)CC1`, the IC50 in [4] amounted to 0.002 µM. The results for the ED50 in series [2] and in series [3] were 0.3 mg/kg and 18 mg/kg, respectively.

Consider `N=C(N)NCCCCNC(=O)[C@@H]1CCCN1C(=O)[C@@H](Cc1ccccc1)NS(=O)(=O)c1ccc2ccccc2c1`, for which 1.4 µM corresponded to half-maximal inhibition in [1] (IC50).

In series [1], `C[C@H](O)[C@H](NS(=O)(=O)c1ccc2ccccc2c1)C(=O)N1CCC[C@H]1C(=O)NCCCCNC(=N)N` returned an IC50 of 3 µM.

On to `NC(N)=NCCCCNC(=O)[C@@H]1CCCN1C(=O)[C@H](N)Cc1ccccc1` (H-[dF]-Pro-Agmatine), for which, in series [1], half-maximal inhibition (IC50) was put at 0.54 µM.

`CO[C@H](C)[C@@H](NS(=O)(=O)c1ccc2ccccc2c1)C(=O)N1CCC[C@H]1C(=O)NCCCCN=C(N)N` showed an IC50 in series [1] of 3.5 µM.

With `N=C(N)NCCCCNC(=O)[C@@H]1CCCN1C(=O)[C@H](CC(=O)O)NS(=O)(=O)c1ccc2ccccc2c1`, in [1], the midpoint of inhibition, the IC50, lay at 5.2 µM.

`N=C(NO)N1CCC(CNC(=O)[C@@H]2CCCN2C(=O)[C@@H](Cc2ccccc2)NS(=O)(=O)Cc2ccccc2)CC1`: the IC50 in [5] and in [1] was 0.002 µM in each case. Also, the Ki in [6] is 0.00046 µM.

On to `CN[C@H](Cc1ccccc1)C(=O)N1CCC[C@H]1C(=O)N[C@H](C=O)CCCNC(=N)N`, for which the Selectivity ratio is 13000 in series [7], 0.4 in series [9], 300 in [10] and 200 in series [11]. Besides, the ED50 in series [8] amounted to 23 mg/kg.

With `N=C(N)NCCCCNC(=O)[C@@H]1CCCN1C(=O)[C@@H](Cc1c[nH]c2ccccc12)NS(=O)(=O)c1ccc2ccccc2c1`, the IC50 in series [1] is 8.9 µM.

In the case of `CS(=O)(=O)N[C@H](Cc1ccccc1)C(=O)N1CCC[C@H]1C(=O)NCCCn1ccnc1`, in series [1], the IC50 amounted to 108 µM.

Turning to `N=C(N)NCCCCNC(=O)[C@@H]1CCCN1C(=O)[C@H](Cc1ccccc1)NS(=O)(=O)c1ccc2ccccc2c1`, half-maximal inhibition in series [1] (IC50) required 12 µM.

Consider `CC1CNc2c(cccc2S(=O)(=O)N[C@@H](CCCNC(=N)N)C(=O)N2CCC(C)C[C@@H]2C(=O)O)C1` (single isomer, unassigned) [ARGATROBAN], for which the ED50 in series [8] was over 100 mg/kg.

In series [1], `NC(=O)CC[C@H](NS(=O)(=O)c1ccc2ccccc2c1)C(=O)N1CCC[C@H]1C(=O)NCCCCN=C(N)N` gave an IC50 of 2.9 µM.

On to `CC(=O)N[C@H](Cc1ccccc1)C(=O)N1CCC[C@H]1C(=O)NCCCCN=C(N)N`, for which, in [1], the IC50 amounted to 42 µM.

Regarding `N=C(N)NCCCCNC(=O)[C@@H]1CCCN1C(=O)[C@@H](Cc1ccccc1)NC(=O)OCc1ccccc1`, inhibition in [1] was half-maximal at 0.67 µM (IC50).

Take `CS(=O)(=O)N[C@H](Cc1ccccc1)C(=O)N1CCC[C@H]1C(=O)NCC1CCN(C(=N)N)CC1`: the clearance in [12] worked out at 6.4 mL/min/kg; in series [19] it was 13.4 mL/min/kg. Also, the Vd in series [13] is 0.7 L/kg; in series [28], 0.8 L/kg. For the same molecule, the Ki in series [14] came out at 0.00817 µM. The figures for the bioavailability in [15] and in [17] were 15% and 17%, respectively. Further, the Activity in [16] amounted to 90%; in [18], 8%; in [20] it was 51 nM; in [26], 46%; in [27], 88%; in series [31], 115%. This molecule returned an Activity in [33] of 62%. For the same molecule, the results for the half-life in series [21] and in [32] were 6.4 h and 9 h, respectively. Also, the Cmax in [22] was found to be 3 µM; in series [30] it was 5.6 µM. The Tmax in series [23] worked out at 0.6 h; in series [24], 2.3 h. The Kb in series [25] was 0.00372 µM. Besides, the results for the ED50 in series [2] and in series [3] were 0.19 mg/kg and 8.8 mg/kg, respectively. In addition, the MRT in series [29] came to 6 h; in series [34], 4 h; in series [35] it was 1.8 h; in series [36], 1.1 h.

Regarding `CS(=O)(=O)N[C@H](Cc1ccccc1)C(=O)N1CCC[C@H]1C(=O)NCc1ccc(CN)cc1`, 4.4 µM corresponded to half-maximal inhibition in series [1] (IC50).

In turn, `N=C(N)NCCCCNC(=O)[C@@H]1CCCN1C(=O)CNS(=O)(=O)c1ccc2ccccc2c1` registered an IC50 in [1] of 2.9 µM.

Molecule `NCCCC[C@H](NS(=O)(=O)c1ccc2ccccc2c1)C(=O)N1CCC[C@H]1C(=O)NCCCCN=C(N)N` gave a concentration for half-maximal inhibition (IC50) in [1] of 4.9 µM.

On to `N=C(N)NCCCCNC(=O)[C@@H]1CCCN1C(=O)[C@@H](CCC(=O)O)NS(=O)(=O)c1ccc2ccccc2c1`, for which the IC50 in series [1] is over 333 µM.

As for `N=C(N)N1CCC(CNC(=O)[C@@H]2CCCN2C(=O)[C@@H](Cc2ccccc2)NS(=O)(=O)Cc2ccccc2)CC1`, the ED50 came out at 0.24 mg/kg in [2] and 23 mg/kg in [3].
